A selection: hits, their analogues and other compounds. The true share with any hit is near 3.4%.
Arrestin-AP2 inh – blocks beta-arrestin peptide binding to AP2 adaptin; FITC-arrestin peptide / GST-AP2 beads, flow cytometry; AP2 beta2 appendage carries R879A mutation; inhibition, % at 10 µM; 340,000 tested, 0.31% active;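 active = inhibition above a set limit, near 3 SD of compounds lacking own fluorescence, cut at about 54% in these data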
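Material – GST-tagged AP2 beta2-adaptin appendage (R879A) on 4 µm glutathione beads · Probe or stimulus – fluorescein-tagged arrestin peptide at 50 nM final · Timing – 12 min plus 1 h, RT · Detection – bead flow cytometry, FITC channel · Read-out basis – inhibition as reduced fluorescein signal on beads, percent · Medium – PBS plus Tween 20 (0.05%) and BSA (0.1%)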
UCH37 inh – blocks the human deubiquitinase UCH37 | Q9Y5K5 | 330,000 tested, 0.33% active | inhibition, % (concentration not given with the values) | purified proteasome/UCH37, Ub-AMC cleavage fluorescence | AID 588478;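 active = mean inhibition over replicate wells above about 20%, limit read from the data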
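Material: human UCH37 enzyme supplied as purified proteasome complex. Measure: % inhibition of Ub-AMC cleavage fluorescence. Medium: pH 7.4 Tris-HCl (50 mM) with ovalbumin, ATP-MgCl2, DTT. Times: 30 min preincubation with enzyme, 25 min cleavage at room temperature. Detection: AMC fluorescence intensity at 355/460 nm.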
A3G deaminase – inhibitors of human APOBEC3G DNA deaminase; Q9HC16; recombinant A3G, ssDNA deamination FAM/TAMRA fluorescence; inhibition, % at 20 µM; 330,000 tested, 0.28% active; AID 493012;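 active = inhibition of at least 40% at 20 µM, with no more than 30% in the related APOBEC3A deaminase screen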
AHR activator – activates the human aryl hydrocarbon receptor. 320,000 tested, 2.5% active. P35869. activation, % at 5 µM. AHR-responsive luciferase reporter cells, luminescence; in the data active = activation above about 47%
PolyA inhibitor – inhibitors of polyadenylation in S. cerevisiae. 300,000 tested, 0.02% active. activity score, % at 12 µM. S. cerevisiae SKY197-pL101 polyadenylation reporter, beta-gal luminescence; efflux-impaired pdr1/pdr3 knockout yeast; score 100 = 6 SD above DMSO. AID 1875;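 active = lowest replicate activity score at least 50, where 100 means six control SD above control mean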;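 also: yeast exposed to compound for 9 h at 30 °C; higher score means more reporter readthrough which indicates perturbed polyadenylation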
A3A deaminase – blocks human APOBEC3A ssDNA deamination. P31941. recombinant A3A, FAM/TAMRA ssDNA deamination fluorescence. inhibition, % at 20 µM. 330,000 tested, 0.41% active. AID 493011;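 active = at least 40% inhibition at 20 µM here, with at most 30% in a related deaminase screen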
AHR act confirm – confirmation of human aryl hydrocarbon receptor activators; 2,300 tested, 87% active; activation, % at 9 µM; shares compounds with AHR activator; human cells, AHR-responsive luciferase reporter, luminescence; in the data active = activation above about 49%;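 also: HepG2 hepatoma cells carrying a DRE-driven firefly luciferase reporter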
PXR act counter – counter-screen for AHR activators: human PXR activators | AID 434939 | shares compounds with AHR activator | 2,300 tested, 88% active | cell-based PXR reporter, luciferase luminescence | activation, % at 11.6 µM; in the data active = activation above about 11%;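 also: human hepatoma DPX-2 cells expressing full-length human PXR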
Target sequence (O75469 whole entry, looked up): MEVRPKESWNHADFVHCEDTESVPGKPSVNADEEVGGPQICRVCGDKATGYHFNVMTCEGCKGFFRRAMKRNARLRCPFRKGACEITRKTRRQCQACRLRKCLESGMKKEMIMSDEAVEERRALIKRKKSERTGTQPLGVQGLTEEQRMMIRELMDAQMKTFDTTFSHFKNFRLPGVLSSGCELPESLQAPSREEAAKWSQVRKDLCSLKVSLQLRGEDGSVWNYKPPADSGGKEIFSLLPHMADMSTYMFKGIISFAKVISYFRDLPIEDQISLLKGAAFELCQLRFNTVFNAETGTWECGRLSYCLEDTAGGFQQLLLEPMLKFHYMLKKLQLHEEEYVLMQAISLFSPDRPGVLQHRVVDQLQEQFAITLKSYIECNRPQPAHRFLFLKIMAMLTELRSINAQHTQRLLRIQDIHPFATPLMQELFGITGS
Numbers stand for hits; . = inactive; / = not tested or not shown.

SMILES	Arrestin-AP2 inh	UCH37 inh	A3G deaminase	AHR activator	PolyA inhibitor	A3A deaminase	AHR act confirm	PXR act counter
CC(=NNc1ccc(C(F)(F)F)cn1)c1ccc(S(=O)(=O)NCc2ccco2)cc1	/	.	/	/	/	/	/	/
CCOc1cc(C=NO)cc(Br)c1OCC(=O)NCc1ccccc1	/	.	/	/	/	/	/	/
CCn1nc(C(=O)Nc2ccccc2C)c(Cl)c1Cl	.	.	.	90.3	.	.	.	17.4
Nc1nnnn1N=Cc1cc(Br)ccc1O	/	.	/	/	/	/	/	/
CN1CCN(CCC(=O)NN=Cc2ccccc2F)CC1	/	.	/	/	/	/	/	/
O=C(CN1CCCC1)OCCCC1CCCCC1	.	.	.	.	.	.	/	/
N/C(=N\OC(=O)c1cccc2ccccc12)c1ccc(Br)cc1	.	.	.	96.0	.	.	98.9	15.2
O=C(Nc1ccccc1)N1CCc2ccccc2C1	.	.	.	103	.	.	132	16
O=C(NC1=C(Nc2ccc(F)cc2)C(=O)c2ccccc2C1=O)c1ccc(Cl)cc1	.	20.9	.	88.1	.	.	90.0	72.2
CC(=NOC(=O)c1ccc(Br)cc1)c1ccccn1	/	.	/	/	/	/	/	/
O=C(NCc1ccccn1)C1CCN(S(=O)(=O)c2ccccc2)CC1	.	.	.	.	.	.	/	/

Screening data (PubChem BioAssay)
